The values that follow come from ChEMBL document CHEMBL3228012, “Actinomycin D oxazinones as improved antitumor agents” (1979).

The test system of test [1] is P388. Description: Antitumor activity against mouse P388 cells allografted in mouse BDF1 mouse assessed as increase in survival >50 days at 150 ug/kg, ip for 4 days.
In test [2] the test system is Calf thymus DNA. Description: Binding affinity to calf thymus DNA in 0.15 M NaCl-0.01 M sodium phosphate buffer at pH 7.3 at 37 degC incubated for 30 mins. The class given is nucleic-acid assay. The note with it: Bos taurus. In outline:
(§1)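 Compounds were mixed with calf thymus DNA, and binding was monitored by difference absorption spectra with and without DNA. Binding to DNA was judged from a bathochromic shift of λmax with hypochromicity.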

Test [3] deals with Calf thymus DNA. The experiment in a line: Binding affinity to calf thymus DNA in 0.15 M NaCl-0.01 M phosphate buffer at pH 7.3 at 37 degC incubated for 30 mins. The settings on record: Bos taurus.
The subject of test [4] is Calf thymus DNA. The experiment in a line: Binding affinity to calf thymus DNA in 0.01 M phosphate buffer at pH 7 at 20 degC incubated for 5 mins. The class given is nucleic-acid assay. The note with it: Bos taurus. In outline: as §1
The next test has as its system CCRF-CEM. The experiment in a line: Antitumor activity against human CCRF-CEM cells assessed as growth inhibition after 48 hrs. The class given is functional. The note with it: read-out: ID50 (the source's name). In outline:
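Human leukemic lymphoblasts were grown in continuous spinner suspension culture. Compounds were exposed for 48 h. ID50 was taken as the concentration in ng/mL giving 50% growth inhibition.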

The test system of test [5] is Calf thymus DNA. Description: Binding affinity to calf thymus DNA in 0.15 M NaCl-0.01 M sodium phosphate buffer at pH 7.3 at 37 degC incubated for 5 mins. In kind it is nucleic-acid assay. The note with it: Bos taurus. In outline:
as §1

For test [6], the system named is P388. Description: Antitumor activity against mouse P388 cells allografted in mouse BDF1 mouse assessed as increase in survival time of mouse at 150 ug/kg, ip for 4 days relative to untreated control. The note with it: 96 h.
The test system of test [7] is P388. Description: Antitumor activity against mouse P388 cells allografted in mouse BDF1 mouse assessed as increase in survival >50 days at 300 ug/kg, ip for 4 days.
Test [8] concerns P388. Description: Antitumor activity against mouse P388 cells allografted in mouse BDF1 mouse assessed as increase in survival time of mouse at 300 ug/kg, ip for 4 days relative to untreated control. The note with it: 96 h.
The test system of test [9] is P388. The experiment in a line: Antitumor activity against mouse P388 cells allografted in mouse BDF1 mouse assessed as increase in survival >50 days at 75 ug/kg, ip for 4 days.
Test [10] relates to P388. Description: Antitumor activity against mouse P388 cells allografted in mouse BDF1 mouse assessed as complete suppression of tumor on day 307 at 150 ug/kg, ip for 4 days.
For test [11], the system named is P388. The experiment in a line: Antitumor activity against mouse P388 cells allografted in mouse BDF1 mouse assessed as increase in survival time of mouse at 75 ug/kg, ip for 4 days relative to untreated control. The settings on record: 96 h.
Test [12] concerns P388. The experiment in a line: Antitumor activity against mouse P388 cells allografted in mouse BDF1 mouse assessed as survival time of mouse at 75 ug/kg, ip for 4 days (reference value: 11.5 days).
Test [13] deals with P388. The experiment in a line: Antitumor activity against mouse P388 cells allografted in mouse BDF1 mouse assessed as survival time of mouse at 150 ug/kg, ip for 4 days (reference value: 11.5 days).
Test [14] has as its system P388. The experiment in a line: Antitumor activity against mouse P388 cells allografted in mouse BDF1 mouse assessed as survival time of mouse at 300 ug/kg, ip for 4 days (reference value: 11.5 days).
Test [15] has as its system P388. Description: Antitumor activity against mouse P388 cells allografted in mouse BDF1 mouse assessed as survival time of mouse at 50 ug/kg, ip for 4 days (reference value: 11.5 days).
Test [16] relates to P388. Description: Antitumor activity against mouse P388 cells allografted in mouse BDF1 mouse assessed as increase in survival >50 days at 50 ug/kg, ip for 4 days.
Test [17] relates to P388. Description: Antitumor activity against mouse P388 cells allografted in mouse BDF1 mouse assessed as increase in survival time of mouse at 50 ug/kg, ip for 4 days relative to untreated control. The note with it: 96 h.

Structures are written as SMILES. Converted amounts (≈) assume the structure as drawn. The source made the active and inactive calls. The calls are words filed in the database; no cut-off is given here. Starred links: 1 amine or outer side, 2 acyl side, 3 side chain; linkers in the order of their positions; H or OH if unused. Positions of bridges follow the written chain, without caps; N, C: chain ends. Non-standard residues stand in square brackets, D forms with d. Residues, ends and D or L forms follow the SMILES beside them. Chains are numbered I, II in the order given. Actinocin(1to9) = Cc1c2oc3c(C)ccc(C(=O)[*:2])c3nc-2c(C(=O)[*:1])c(N)c1=O; NMeV = CN[C@H](C(=O)O)C(C)C; Sar = CNCC(=O)O

As for `Cc1ccc(C(=O)N[C@@H]2C(=O)N[C@H](C(C)C)C(=O)N3CCC[C@H]3C(=O)N(C)CC(=O)N(C)[C@@H](C(C)C)C(=O)O[C@@H]2C)c2c1Oc1c(c(C(=O)N[C@@H]3C(=O)N[C@H](C(C)C)C(=O)N4CCC[C@H]4C(=O)N(C)CC(=O)N(C)[C@@H](C(C)C)C(=O)O[C@@H]3C)c3ncc(=O)oc3c1C)N2`, the outcome with P388 [1], in the test on Calf thymus DNA [4] and in the test on Calf thymus DNA [5] was inactive. Further, the result in the test on Calf thymus DNA [2] and in the test on Calf thymus DNA [3] was Active. Moreover, the IC50 in the test on CCRF-CEM stood at 0.024 µg/mL (≈ 18.5 nM). Further, the Percent increase in survival time vs untreated control at 0.15 mg/kg in the test with P388 [6] came out at 169%.
Turning to `Cc1ccc(C(=O)N[C@@H]2C(=O)N[C@H](C(C)C)C(=O)N3CCC[C@H]3C(=O)N(C)CC(=O)N(C)[C@@H](C(C)C)C(=O)O[C@@H]2C)c2c1Oc1c(c(C(=O)N[C@@H]3C(=O)N[C@H](C(C)C)C(=O)N4CCC[C@H]4C(=O)N(C)CC(=O)N(C)[C@@H](C(C)C)C(=O)O[C@@H]3C)c3nc(CCC(=O)O)c(=O)oc3c1C)N2`, the result in the test on P388 [7], in the test on Calf thymus DNA [4] and in the test on Calf thymus DNA [5] was inactive. Moreover, the survival at 0.3 mg/kg in the test with P388 [8] amounted to 159%. The outcome in the test with Calf thymus DNA [2] and with Calf thymus DNA [3] was Active. Further, the IC50 in the test with CCRF-CEM was 0.028 µg/mL (≈ 20.5 nM).
`CCc1nc2c(C(=O)N[C@@H]3C(=O)N[C@H](C(C)C)C(=O)N4CCC[C@H]4C(=O)N(C)CC(=O)N(C)[C@@H](C(C)C)C(=O)O[C@@H]3C)c3c(c(C)c2oc1=O)Oc1c(C)ccc(C(=O)N[C@@H]2C(=O)N[C@H](C(C)C)C(=O)N4CCC[C@H]4C(=O)N(C)CC(=O)N(C)[C@@H](C(C)C)C(=O)O[C@@H]2C)c1N3`: the result in the test on P388 [7], in the test with P388 [9], with Calf thymus DNA [4] and in the test on Calf thymus DNA [5] was inactive. The survival at 0.3 mg/kg with P388 [8] stood at 126%. The outcome in the test with P388 [10], with Calf thymus DNA [2] and with Calf thymus DNA [3] was Active. Besides, the survival at 0.075 mg/kg in the test with P388 [11] turned out to be 152%. Besides, the MST was determined as 29 days with P388 [12], 35 days with P388 [13] and 26 days in the test with P388 [14]. For the same compound, the IC50 in the test with CCRF-CEM came to 0.012 µg/mL (≈ 9.07 nM). Moreover, in the test on P388 [6], the Percent increase in survival time vs untreated control at 0.15 mg/kg was 204%.
On to `Cc1ccc(C(=O)N[C@@H]2C(=O)N[C@H](C(C)C)C(=O)N3CCC[C@H]3C(=O)N(C)CC(=O)N(C)[C@@H](C(C)C)C(=O)O[C@@H]2C)c2c1Oc1c(c(C(=O)N[C@@H]3C(=O)N[C@H](C(C)C)C(=O)N4CCC[C@H]4C(=O)N(C)CC(=O)N(C)[C@@H](C(C)C)C(=O)O[C@@H]3C)c3nc(C)c(=O)oc3c1C)N2`, for which the outcome with P388 [1], in the test on Calf thymus DNA [4] and in the test on Calf thymus DNA [5] was inactive. The outcome in the test with Calf thymus DNA [2] and with Calf thymus DNA [3] was Active. Also, the IC50 in the test on CCRF-CEM came to 0.012 µg/mL (≈ 9.16 nM). The Percent increase in survival time vs untreated control at 0.15 mg/kg in the test with P388 [6] was found to be 155%.
As for `Cc1c2oc3c(C)ccc(C(=O)N[C@@H]4C(=O)N[C@H](C(C)C)C(=O)N5CCC[C@H]5C(=O)N(C)CC(=O)N(C)[C@@H](C(C)C)C(=O)O[C@@H]4C)c3nc-2c(C(=O)N[C@@H]2C(=O)N[C@H](C(C)C)C(=O)N3CCC[C@H]3C(=O)N(C)CC(=O)N(C)[C@@H](C(C)C)C(=O)O[C@@H]2C)c(N)c1=O` [DACTINOMYCIN] (I: T[dV]P[Sar][NMeV] / II: T[dV]P[Sar][NMeV]; ester I:1-I:C, II:1-II:C; linker I:N-II:N via Actinocin(1to9)), the outcome in the test with P388 [1], in the test on P388 [9] and with P388 [16] was inactive. Moreover, the survival at 0.075 mg/kg in the test with P388 [11] came out at 149%. Further, the MST in the test with P388 [15] is 28 days; in the test on P388 [12], 30 days; in the test on P388 [13], 8 days. For the same compound, the IC50 in the test on CCRF-CEM was found to be 0.01 µg/mL (≈ 7.97 nM). Further, the survival at 0.05 mg/kg in the test with P388 [17] is 141%. For the same compound, the survival at 0.15 mg/kg in the test with P388 [6] was -31%.
`Cc1ccc(C(=O)N[C@@H]2C(=O)N[C@H](C(C)C)C(=O)N3CCC[C@H]3C(=O)N(C)CC(=O)N(C)[C@@H](C(C)C)C(=O)O[C@@H]2C)c2c1Oc1c(c(C(=O)N[C@@H]3C(=O)N[C@H](C(C)C)C(=O)N4CCC[C@H]4C(=O)N(C)CC(=O)N(C)[C@@H](C(C)C)C(=O)O[C@@H]3C)c3nc(CC(=O)O)c(=O)oc3c1C)N2`: the result with P388 [1], with Calf thymus DNA [4] and in the test on Calf thymus DNA [5] was inactive. For the same compound, the result in the test with Calf thymus DNA [2] and with Calf thymus DNA [3] was Active. In the test on CCRF-CEM, the IC50 was found to be 0.012 µg/mL (≈ 8.87 nM). Also, the Percent increase in survival time vs untreated control at 0.15 mg/kg in the test with P388 [6] came out at 140%.
